Source: ChEMBL document CHEMBL3608251, “Probing the 'bipolar' nature of the carbonic anhydrase active site: aromatic sulfonamides containing 1,3-oxazol-5-yl moiety as picomolar inhibitors of cytosolic CA I and CA II isoforms” (Eur J Med Chem, 2015)

How the values were obtained:
Homo sapiens [1] = species: Homo sapiens; test: Selectivity ratio of Ki for human recombinant carbonic anhydrase 9 to Ki for human recombinant carbonic anhydrase 2
Carbonic anhydrase 1 = Carbonic anhydrase 1 (Homo sapiens, UniProt P00915); test: Inhibition of human recombinant carbonic anhydrase 1 preincubated for 15 mins by stopped flow CO2 hydration method
Sequence of Carbonic anhydrase 1 (P00915 whole entry, canonical isoform): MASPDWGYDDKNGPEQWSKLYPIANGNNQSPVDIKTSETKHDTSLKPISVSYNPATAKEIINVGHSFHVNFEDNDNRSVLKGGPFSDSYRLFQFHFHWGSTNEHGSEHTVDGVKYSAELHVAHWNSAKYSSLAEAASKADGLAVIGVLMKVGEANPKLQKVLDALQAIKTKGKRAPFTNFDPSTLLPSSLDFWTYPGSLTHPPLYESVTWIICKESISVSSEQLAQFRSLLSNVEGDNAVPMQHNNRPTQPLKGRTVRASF
In short: (§1)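 Stopped-flow assay of CO2 hydration by in-house recombinant CA isoforms. Phenol red 0.2 mM read at 557 nm, in 20 mM Tris pH 8.3 with 20 mM Na2SO4 for constant ionic strength. CO2 1.7–17 mM; initial rates over 10–100 s, uncatalyzed rate subtracted. Inhibitor diluted in buffer down to 0.005 nM and preincubated with enzyme 15 min at room temperature. Ki by non-linear least squares with Cheng-Prusoff, mean of ≥3 determinations.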

Homo sapiens [2] = species: Homo sapiens; test: Selectivity ratio of Ki for human recombinant carbonic anhydrase 12 to Ki for human recombinant carbonic anhydrase 2
Carbonic anhydrase 12 = Carbonic anhydrase 12 (Homo sapiens, UniProt O43570); test: Inhibition of human recombinant carbonic anhydrase 12 preincubated for 15 mins by stopped flow CO2 hydration method; in short: as §1
Sequence of Carbonic anhydrase 12 (O43570 whole entry): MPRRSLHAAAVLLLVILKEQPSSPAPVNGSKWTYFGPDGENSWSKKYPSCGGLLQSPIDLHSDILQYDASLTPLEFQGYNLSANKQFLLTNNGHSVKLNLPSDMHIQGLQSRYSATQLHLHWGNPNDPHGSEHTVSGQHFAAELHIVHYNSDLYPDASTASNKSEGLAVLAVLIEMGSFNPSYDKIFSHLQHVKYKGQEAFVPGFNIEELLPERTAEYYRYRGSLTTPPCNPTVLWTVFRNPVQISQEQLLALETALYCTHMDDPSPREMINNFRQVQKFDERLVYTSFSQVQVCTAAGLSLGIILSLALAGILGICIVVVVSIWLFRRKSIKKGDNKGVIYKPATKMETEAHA

Homo sapiens [3] = species: Homo sapiens; test: Selectivity ratio of Ki for human recombinant carbonic anhydrase 1 to Ki for human recombinant carbonic anhydrase 2
Carbonic anhydrase 2 = Carbonic anhydrase 2 (Homo sapiens, UniProt P00918); test: Inhibition of human recombinant carbonic anhydrase 2 preincubated for 15 mins by stopped flow CO2 hydration method
Carbonic anhydrase 9 = Carbonic anhydrase 9 (Homo sapiens, UniProt Q16790); test: Inhibition of human recombinant carbonic anhydrase 9 preincubated for 15 mins by stopped flow CO2 hydration method; in short: as §1
Homo sapiens [4] = species: Homo sapiens; test: Selectivity ratio of Ki for human recombinant carbonic anhydrase 2 to Ki for human recombinant carbonic anhydrase 1
Homo sapiens [5] = species: Homo sapiens; test: Selectivity ratio of Ki for human recombinant carbonic anhydrase 2 to Ki for human recombinant carbonic anhydrase 12

Row | Compound | Ratio Ki (Homo sapiens [1]) | Ki (Carbonic anhydrase 1) [nM] | Ratio Ki (Homo sapiens [2]) | Ki (Carbonic anhydrase 12) [nM] | Ratio Ki (Homo sapiens [3]) | Ki (Carbonic anhydrase 2) [nM] | Ki (Carbonic anhydrase 9) [nM] | Ratio Ki (Homo sapiens [4]) | Ratio Ki (Homo sapiens [5])
1 | NS(=O)(=O)c1ccc(-c2cnc(C3CC3)o2)cc1 | 100 | 4.8 | 100 | 6.2 | 100 | 0.01 | 3.2 | – | –
2 | COc1ccc(-c2cnc(C(=O)N3CCOCC3)o2)cc1S(N)(=O)=O | – | > 10000 | – | > 10000 | – | 0.05 | 4.5 | > 100000 | > 100000
3 | NS(=O)(=O)c1cc(-c2cnc(C(=O)N3CCOCC3)o2)cs1 | – | 0.09 | – | 9.2 | – | 0.03 | – | 1000 | –
4 | NS(=O)(=O)c1ccc(-c2cnc(C3CCC3)o2)cc1 | 100 | 55.3 | 100 | 8.7 | 100 | 0.02 | – | – | –
5 | NS(=O)(=O)c1ccc(-c2cnc(C(=O)N3CCOCC3)o2)s1 | – | 22.5 | – | 30.3 | – | – | 36.4 | – | –
6 | Cc1ncc(-c2ccc(C)c(S(N)(=O)=O)c2)o1 | – | 45.4 | – | 245 | – | 7.1 | 274 | > 100000 | > 100000
7 | COc1ccc(-c2cnc(C)o2)cc1S(N)(=O)=O | – | > 10000 | – | 3540 | – | 4420 | 276 | > 100000 | > 100000
8 | NS(=O)(=O)c1cc(-c2cnc(C3CCC3)o2)cs1 | – | 9 | – | 6.6 | – | 0.01 | 25.9 | 1000 | –
9 | NS(=O)(=O)c1ccc(-c2cnc(C(=O)N3CCOCC3)o2)cc1 | – | 0.01 | – | 6.9 | – | 0.008 | 1.6 | – | –
10 | Cc1ncc(-c2ccc(S(N)(=O)=O)cc2)o1 | – | 96.3 | – | 8.5 | – | – | 23.1 | – | –
11 | Cc1ccc(-c2cnc(C3CCC3)o2)cc1S(N)(=O)=O | – | 231 | – | 1390 | – | 283 | 285 | > 100000 | > 100000
12 | NS(=O)(=O)c1ccc(-c2cnc(C3CC3)o2)s1 | – | 130 | – | 9.2 | – | 4.8 | 122 | 1000 | –
13 | NS(=O)(=O)c1ccc(-c2cnc(C(=O)N3CCCC3)o2)s1 | – | 41.9 | – | 6.7 | – | 0.01 | 18.7 | 1000 | –
14 | Cc1ccc(-c2cnc(C(=O)N3CCOCC3)o2)cc1S(N)(=O)=O | – | 58.6 | – | 557 | – | 0.28 | 3.7 | > 100000 | > 100000
15 | Cc1ccc(-c2cnc(C(=O)N3CCCC3)o2)cc1S(N)(=O)=O | – | 8.5 | – | 2790 | – | 0.01 | 42.5 | > 100000 | > 100000
16 | Cc1ncc(-c2csc(S(N)(=O)=O)c2)o1 | – | 0.05 | – | 3.6 | – | 0.01 | 26.3 | 1000 | –
17 | Cc1ncc(-c2ccc(S(N)(=O)=O)s2)o1 | – | 141 | – | 9.4 | – | 6.3 | 10.5 | 1000 | –
18 | NS(=O)(=O)c1cc(-c2cnc(C3CC3)o2)cs1 | – | 22 | – | 8.7 | – | 2.5 | – | 1000 | –
19 | COc1ccc(-c2cnc(C(=O)N3CCCC3)o2)cc1S(N)(=O)=O | – | > 10000 | – | 8570 | – | 0.01 | 4.1 | > 100000 | > 100000
20 | COc1ccc(-c2cnc(C3CCC3)o2)cc1S(N)(=O)=O | – | 6110 | – | 62.8 | – | 58.2 | – | > 100000 | > 100000
21 | NS(=O)(=O)c1ccc(-c2cnc(C3CCC3)o2)s1 | – | 36.8 | – | 5.1 | – | 0.01 | – | 1000 | –
22 | Cc1ccc(-c2cnc(C3CC3)o2)cc1S(N)(=O)=O | – | 289 | – | 381 | – | 63.9 | – | > 100000 | > 100000
23 | NS(=O)(=O)c1cc(-c2cnc(C(=O)N3CCCC3)o2)cs1 | – | 79.9 | – | 64.4 | – | 0.02 | 15.2 | 1000 | –
24 | NS(=O)(=O)c1ccc(-c2cnc(C(=O)N3CCCC3)o2)cc1 | – | 0.01 | – | 42.3 | – | 0.009 | 1.7 | – | –
25 | COc1ccc(-c2cnc(C3CC3)o2)cc1S(N)(=O)=O | – | > 10000 | – | 7960 | – | 8860 | 438 | > 100000 | > 100000
